Reference: ChEMBL document CHEMBL4392833, “Thiazolyl-pyrazole derivatives as potential antimycobacterial agents” (Bioorg Med Chem Lett, 2019)

What was measured:
[1] = test system: Mycobacterium tuberculosis variant bovis; experiment: Antitubercular activity against dormant stage of Mycobacterium bovis BCG ATCC 35743 by two fold dilution technique; type: functional; conditions: BCG str. ATCC 35743
Outline: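 MIC against dormant-stage bacilli, read out by XTT reduction menadione assay (XRMA), with rifampicin MIC determined the same way as reference.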

[2] = test system: Mycobacterium tuberculosis variant bovis; experiment: Antitubercular activity against dormant stage of Mycobacterium bovis BCG ATCC 35743 assessed as growth inhibition at 10 ug/ml after 12 days by nitrate reductase assay relative to control; type: functional; conditions: BCG str. ATCC 35743, 288 h
[3] = test system: Mycobacterium tuberculosis variant bovis; experiment: Antitubercular activity against dormant stage of Mycobacterium bovis BCG ATCC 35743 assessed as growth inhibition at 3 ug/ml after 12 days by nitrate reductase assay relative to control; type: functional; conditions: BCG str. ATCC 35743, 288 h
[4] = test system: Mycobacterium tuberculosis variant bovis; experiment: Antitubercular activity against dormant stage of Mycobacterium bovis BCG ATCC 35743 assessed as growth inhibition at 30 ug/ml after 12 days by nitrate reductase assay relative to control; type: functional; conditions: BCG str. ATCC 35743, 288 h
[5] = test system: Mycobacterium tuberculosis variant bovis; experiment: Antitubercular activity against dormant stage of Mycobacterium bovis BCG ATCC 35743 after 12 days by nitrate reductase assay; type: functional, organism-based; conditions: BCG str. ATCC 35743, 288 h
[6] = test system: Mycobacterium tuberculosis variant bovis; experiment: Potency index, ratio of rifampicin MIC to test compound MIC for dormant stage of Mycobacterium bovis BCG ATCC 35743; type: functional, BCG str. ATCC 35743

For `Cc1ccc2oc(-c3cn(-c4ccc(F)cc4)nc3-c3sc(C)nc3C)cc(=O)c2c1`, the MIC90 [1] was 1.18 µM, the inhibition at 10 µg/mL [2] was 96.6% and the inhibition at 3 µg/mL [3] was 97.6%. For the same compound, the inhibition at 30 µg/mL [4] was 95.6% and the IC50 [5] was 5.89 µM.
`Cc1nc(C)c(-c2nn(-c3ccc(F)cc3)cc2C2CC(c3c(O)cc(C)c(Cl)c3C)=NN2)s1` (stereo not drawn) was tested, and the MIC90 [1] was 4.55 µM, the inhibition at 10 µg/mL [2] was 98% and the inhibition at 3 µg/mL [3] was 89%. For the same compound, the inhibition at 30 µg/mL [4] was 98.4% and the IC50 [5] was 5.04 µM.
`Cc1nc(C)c(-c2nn(-c3ccc(F)cc3)cc2/C=C/C(=O)c2cc(Cl)c(C)cc2O)s1` was tested, and the MIC90 [1] was 6.85 µM, the inhibition at 10 µg/mL [2] was 52.8% and the inhibition at 3 µg/mL [3] was 8.47%. The inhibition at 30 µg/mL [4] was 97.2% and the IC50 [5] was 0.79 µM.
With `Cc1ccc(O)c(C2=NNC(c3cn(-c4ccc(F)cc4)nc3-c3sc(C)nc3C)C2)c1` (stereo not drawn) the MIC90 [1] was 63.1 µM, the inhibition at 10 µg/mL [2] was 82.7% and the inhibition at 3 µg/mL [3] was 33%. It also gave an inhibition at 30 µg/mL [4] of 97.5% and an IC50 [5] of 46.4 µM.
For `Cc1nc(C)c(-c2nn(-c3ccc(F)cc3)cc2C2CC(c3cc(Br)ccc3O)=NN2)s1` (stereo not drawn), the Ratio [6] was 4, the MIC90 [1] was 0.39 µM and the inhibition at 10 µg/mL [2] was 98.7%. The inhibition at 3 µg/mL [3] was 96.2%, the inhibition at 30 µg/mL [4] was 99.5% and the IC50 [5] was 5.79 µM.
In the case of `Cc1nc(C)c(-c2nn(-c3ccc(F)cc3)cc2/C=C/C(=O)c2cc(Cl)ccc2O)s1`, the MIC90 [1] is reported as > 30 µg/mL, the inhibition at 10 µg/mL [2] is reported as 5.45% and the inhibition at 3 µg/mL [3] is reported as 5.71%. For the same compound, the inhibition at 30 µg/mL [4] was 19.6% and the IC50 [5] was > 30 µg/mL.
Compound `Cc1nc(C)c(-c2nn(-c3ccc(F)cc3)cc2-c2cc(=O)c3cc(Cl)c(C)cc3o2)s1` has an MIC90 [1] of 2.85 µM, an inhibition at 10 µg/mL [2] of 98.9% and an inhibition at 3 µg/mL [3] of 99.7%. It also gave an inhibition at 30 µg/mL [4] of 98.2% and an IC50 [5] of 3.69 µM.
`Cc1nc(C)c(-c2nn(-c3ccc(F)cc3)cc2/C=C/C(=O)c2cc(Cl)cc(Cl)c2O)s1` was tested, and the MIC90 [1] was > 30 µg/mL, the inhibition at 10 µg/mL [2] was 10.1% and the inhibition at 3 µg/mL [3] was 8.72%. The inhibition at 30 µg/mL [4] was 29.8% and the IC50 [5] was > 30 µg/mL.
With `Cc1nc(C)c(-c2nn(-c3ccc(F)cc3)cc2C2CC(c3cc(Cl)ccc3O)=NN2)s1` (stereo not drawn) the MIC90 [1] was 1.54 µM, the inhibition at 10 µg/mL [2] was 99.7% and the inhibition at 3 µg/mL [3] was 99.2%. The inhibition at 30 µg/mL [4] was 99.7% and the IC50 [5] was 2.48 µM.
`Cc1nc(C)c(-c2nn(-c3ccc(F)cc3)cc2/C=C/C(=O)c2c(O)cc(C)c(Cl)c2C)s1` was tested, and the MIC90 [1] was > 30 µg/mL, the inhibition at 10 µg/mL [2] was 4.19% and the inhibition at 3 µg/mL [3] was 8.39%. The inhibition at 30 µg/mL [4] was 9.91% and the IC50 [5] was > 30 µg/mL.
For `CO[C@H]1/C=C/O[C@@]2(C)Oc3c(C)c(O)c4c(O)c(c(/C=N/N5CCN(C)CC5)c(O)c4c3C2=O)NC(=O)/C(C)=C\C=C\[C@H](C)[C@H](O)[C@@H](C)[C@@H](O)[C@@H](C)[C@H](OC(C)=O)[C@@H]1C` [RIFAMPIN], the MIC90 [1] was 0.98 µM and the IC50 [5] was 0.91 µM.
`Cc1nc(C)c(-c2nn(-c3ccc(F)cc3)cc2/C=C/C(=O)c2cc(Br)ccc2O)s1` was tested, and the MIC90 [1] was > 30 µg/mL, the inhibition at 10 µg/mL [2] was 16.4% and the inhibition at 3 µg/mL [3] was 5.7%. For the same compound, the inhibition at 30 µg/mL [4] was 19.2% and the IC50 [5] was > 30 µg/mL.
For `Cc1nc(C)c(-c2nn(-c3ccc(F)cc3)cc2C2CC(c3cc(Cl)c(C)cc3O)=NN2)s1` (stereo not drawn), the MIC90 [1] was 4.77 µM, the inhibition at 10 µg/mL [2] was 89.7% and the inhibition at 3 µg/mL [3] was 69.6%. The inhibition at 30 µg/mL [4] was 98.5% and the IC50 [5] was 9.65 µM.
With `Cc1ccc(O)c(C(=O)/C=C/c2cn(-c3ccc(F)cc3)nc2-c2sc(C)nc2C)c1` the MIC90 [1] was 16.2 µM, the inhibition at 10 µg/mL [2] was 85.2% and the inhibition at 3 µg/mL [3] was 60.9%. It also gave an inhibition at 30 µg/mL [4] of 96.9% and an IC50 [5] of 1.59 µM.
